In ChEMBL document CHEMBL1142278, “Efficient inhibition of iron superoxide dismutase and of Trypanosoma cruzi growth by benzo[g]phthalazine derivatives functionalized with one or two imidazole rings” (J Med Chem, 2008):

Key:
[1] = tested on: Trypanosoma cruzi; assay: Antiparasitic activity against Trypanosoma cruzi epimastigotes after 24 hrs; type: functional, organism-based
In short: (§1)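 Epimastigotes were cultured with compound at 2.5, 25 and 125 µM, and growth inhibition was read at 24, 48 or 72 h. IC50 was calculated by linear regression from Kc values at those concentrations. Results are the average of three separate determinations.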

[2] = tested on: Trypanosoma cruzi; assay: Antiparasitic activity against Trypanosoma cruzi epimastigotes after 48 hrs; type: functional, organism-based; in short: as §1
[3] = tested on: Trypanosoma cruzi; assay: Antiparasitic activity against Trypanosoma cruzi epimastigotes after 72 hrs; type: functional, organism-based; in short: as §1
[4] = biological target: Superoxide dismutase [Cu-Zn] (Homo sapiens) (UniProt P00441); assay: inhibition of CuZn-SOD in human erythrocytes at 2.5 uM; type: cell-based
[5] = biological target: Superoxide dismutase [Cu-Zn] (Homo sapiens) (UniProt P00441); assay: inhibition of CuZn-SOD in human erythrocytes at 25 uM; type: cell-based
[6] = biological target: Superoxide dismutase [Cu-Zn] (Homo sapiens) (UniProt P00441); assay: inhibition of CuZn-SOD in human erythrocytes at 125 uM; type: cell-based
[7] = tested on: Trypanosoma cruzi; assay: Antiparasitic activity against Trypanosoma cruzi in Vero cells assessed as reduction of infection rate at 10 uM relative to control; type: functional; parameters: scale not given: the % may be the effect or the level left
In short: (§2)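 Vero cells (1 × 10^5) were grown for 2 days, then infected with 1 × 10^6 T. cruzi metacyclic forms, adding compound (10 µM) at the same time. Cultures were followed over days 1–8. Read-outs were % infected cells, mean amastigotes per infected cell, and trypomastigotes in the medium, each compared with an untreated control. Values are means of three separate experiments.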

[8] = tested on: Trypanosoma cruzi; assay: Inhibition of Iron superoxide dismutase in Trypanosoma cruzi epimastigotes at 2.5 uM
[9] = tested on: Trypanosoma cruzi; assay: Inhibition of Iron superoxide dismutase in Trypanosoma cruzi epimastigotes at 25 uM
[10] = tested on: Trypanosoma cruzi; assay: Inhibition of Iron superoxide dismutase in Trypanosoma cruzi epimastigotes at 125 uM
[11] = Toxicity in african green monkey Vero cells after 72 hrs; type: cell-based; details: African green monkey (Chlorocebus sabaeus)
In short: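 Vero cells were cultured with compound for 72 h. The cytotoxic IC50 was derived by linear regression from Kc values at 2.5, 25 and 125 µM. Results are the average of three separate determinations.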

[12] = tested on: Trypanosoma cruzi; assay: Antiparasitic activity against Trypanosoma cruzi in Vero cells assessed as reduction of amastigotes at 10 uM on day 8 relative to control; type: functional; parameters: scale not given: the % may be the effect or the level left; in short: as §2
[13] = tested on: Trypanosoma cruzi; assay: Antiparasitic activity against Trypanosoma cruzi in Vero cells assessed as reduction of trypomastigotes at 10 uM on day 8 relative to control; type: functional; parameters: scale not given: the % may be the effect or the level left; in short: as §2

Superoxide dismutase [Cu-Zn] (Homo sapiens), sequence (P00441 whole entry): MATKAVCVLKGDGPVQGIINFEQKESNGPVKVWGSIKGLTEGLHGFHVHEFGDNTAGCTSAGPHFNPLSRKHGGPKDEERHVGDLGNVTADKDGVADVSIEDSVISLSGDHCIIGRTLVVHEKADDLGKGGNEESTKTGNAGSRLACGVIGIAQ

SMILES | IC50 [1] [µM] | IC50 [2] [µM] | IC50 [3] [µM] | inhibition [4] [%] | inhibition [5] [%] | inhibition [6] [%] | Activity [7] [%] | inhibition [8] [%] | inhibition [9] [%] | inhibition [10] [%] | IC50 at 72 h [11] [µM] | Activity [12] [%] | Activity [13] [%]
c1ccc2cc3c(NCCc4c[nH]cn4)nnc(NCCc4c[nH]cn4)c3cc2c1 | 61.1 | 35.1 | 14.2 | 0 | 5 | 6 | >50 | 46 | 53 | 86 |  |  | 
O=C(Cn1ccnc1[N+](=O)[O-])NCc1ccccc1 [BENZNIDAZOLE] |  |  | 15.8 |  |  |  |  |  |  |  |  |  | 
Clc1nnc(NCCCn2ccnc2)c2cc3ccccc3cc12 | 51 | 46.9 | 13.7 | 7 | 22 | 27 | 74 | 80 | 93 | 94 | 146 |  | 
c1ccc2cc3c(NCCc4cnc[nH]4)nnc(NCCc4cnc[nH]4)c3cc2c1 |  |  |  |  |  |  |  |  |  |  | 88.7 |  | 
c1ccc2cc3c(NCCCn4ccnc4)nnc(NCCCn4ccnc4)c3cc2c1 | 53.4 | 34.8 | < 0.2 | 2 | 12 | 18 | 84 | 32 | 42 | 100 | 69.3 | 44 | >50
Clc1nnc(NCCc2c[nH]cn2)c2cc3ccccc3cc12 | 108 | 34.6 | < 0.3 | 0 | 0 | 11 | 81 | 50 | 91 | 100 | 213 | 55 | >50
